Laboratory results: paper PMC5125728 (Cell reports, 2016)
Changes are numbered by the printed parent chain. One block for each molecule: values may come before it. Where no end group is shown, it is not given here. Me2 = dimethyl (dimethyl-lysine)

Tests used:
[1] = molecular target: PHF20 PHD finger E662D (human) (UniProt Q9BVI0); assay: other fluorescence titration
[2] = molecular target: PHF20 PHD finger (aa 651-699), wild type (human) (UniProt Q9BVI0); assay: other fluorescence titration
[3] = system: E662K mutant of PHF20 PHD finger; assay: NMR and tryptophan fluorescence binding, E662K mutant of PHF20 PHD; design: species or system human; details: E662K folded, soluble, stable protein; Figures 4C and 4E
Procedure, shortened: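 GST-tagged PHF20 PHD (aa 651–699), wild-type or point mutant made by site-directed mutagenesis, was expressed in E. coli Rosetta-2(DE3)pLysS in 15NH4Cl minimal medium with 150 μM ZnCl2, then GST-cleaved. 1H,15N HSQC spectra were collected at 298K (600/500 MHz) as 12-mer histone tail peptides were added stepwise. Shift changes were normalized as √(ΔδH²+(ΔδN/5)²); Kd came from a nonlinear least-squares fit.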

GST-PHF20 PHD = assay: Biotinylated histone peptide pull-down with GST-PHF20 PHD, western blot; format: binding, human; details: 1 μg biotinylated peptide, 1 μg GST-PHF20 PHD, 50 mM Tris-HCl pH 7.5, 250 mM NaCl, 0.1% NP-40, overnight, streptavidin beads
[4] = molecular target: T1, E662D mutant of PHF20-PHD (Homo sapiens, UniProt Q9BVI0, E662D); assay: Tryptophan fluorescence binding of histone peptides to E662D mutant of PHF20 PHD
T1 sequence (Q9BVI0 651-699 E662D): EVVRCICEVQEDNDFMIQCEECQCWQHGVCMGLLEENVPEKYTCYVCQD
Procedure, shortened: (§1)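 The PHF20 PHD (aa 651–699, GST cleaved; mutants by site-directed mutagenesis) was in PBS pH 6.8 with 10 mM DTT at room temperature. Histone peptide was increased progressively. Excitation was at 280 nm and emission was scanned 310–405 nm (0.5-nm steps, 1-s integration, three scans averaged). Kd came from a nonlinear least-squares fit of intensity change, averaged over three separate experiments, with SD between runs.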

PHF20 PHD finger (WT) = molecular target: T2, PHF20 PHD finger (WT) (Homo sapiens, UniProt Q9BVI0); assay: Tryptophan fluorescence binding of histone peptides to WT PHF20 PHD finger
T2 sequence (Q9BVI0 651-699): T1 sequence (Q9BVI0 651-699 E662D) with D12E
Procedure, shortened: as §1

[5] = molecular target: T3, PHF20 PHD finger (residues 646-699) (human, UniProt Q9BVI0 646-699); assay: NMR structure
T3 sequence (looked up): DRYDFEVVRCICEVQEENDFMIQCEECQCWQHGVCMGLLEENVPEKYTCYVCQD

PHF20 PHD finger R654H = molecular target: T4, PHF20 PHD finger R654H (human, UniProt Q9BVI0 651-699, R654H); assay: NMR titration
T4 chain (looked up): T1 sequence (Q9BVI0 651-699 E662D) with R4H, D12E

PHF20 PHD finger P689L = molecular target: T5, PHF20 PHD finger P689L (human, UniProt Q9BVI0 651-699, P689L); assay: NMR titration
T5 chain (looked up): T1 sequence (Q9BVI0 651-699 E662D) with D12E, P39L

PHF20 PHD finger F665V = molecular target: T6, PHF20 PHD finger F665V (human, UniProt Q9BVI0 651-699, F665V); assay: NMR titration
T6 chain (looked up): T1 sequence (Q9BVI0 651-699 E662D) with D12E, F15V

PHF20 Tudor2 (aa 58-148) = molecular target: T7, PHF20 Tudor2 (aa 58-148) (human, UniProt Q9BVI0 58-148); assay: NMR titration
T7 sequence (looked up): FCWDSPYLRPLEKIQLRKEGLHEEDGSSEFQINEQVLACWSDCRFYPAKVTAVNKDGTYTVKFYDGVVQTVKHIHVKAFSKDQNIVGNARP

PHF20 PHD finger E662D = molecular target: T8, PHF20 PHD finger E662D (human, UniProt Q9BVI0 651-699, E662D); assay: other fluorescence titration
T8 chain (looked up): T1 sequence (Q9BVI0 651-699 E662D)

[6] = molecular target: T9, PHF20 PHD finger (aa 651-699), wild type (human, UniProt Q9BVI0 651-699); assay: other fluorescence titration
T9 chain (looked up): T1 sequence (Q9BVI0 651-699 E662D) with D12E

Molecule: H3K4me3 peptide (12-mer)
- Kd [1]: 3.7 µM
- fold weaker than H3K4me2 [2]: 6 fold

Molecule: H3K4me1 peptide (12-mer)
- fold weaker than H3K4me2 [2]: 14 fold

Molecule: C[C@H](N)C(=O)N[C@@H](CCCNC(=N)N)C(=O)N[C@H](C(=O)N[C@@H](CCCCN(C)C)C(=O)N[C@@H](CCC(N)=O)C(=O)N[C@H](C(=O)N[C@@H](C)C(=O)N[C@@H](CCCNC(=N)N)C(=O)N[C@@H](CCCCN)C(=O)N[C@@H](CO)C(=O)N[C@H](C(N)=O)[C@@H](C)O)[C@@H](C)O)[C@@H](C)O [H3K4me2]
- interaction with E662K mutant [3]: completely abrogated interaction
- binding in peptide pull-down (GST-PHF20 PHD): binds
- Kd [4]: 3.6 µM
- Kd (PHF20 PHD finger (WT)): 3.6 µM

Molecule: H3K4me0 peptide (12-mer)
- fold weaker than H3K4me2 [2]: 20 fold

Results, then the molecule that gave them:

- binding result [5]: binds
Molecule: ARTK(Me2)QTARKST-NH2 [11-residue C-terminally amidated H3K4me2 peptide]

- fold decrease of binding compared with WT (PHF20 PHD finger R654H): ~8 fold
- fold decrease of binding compared with WT (PHF20 PHD finger P689L): ~17 fold
- fold decrease of binding compared with WT (PHF20 PHD finger F665V): ~9 fold
- Kd (PHF20 Tudor2 (aa 58-148)): ~1000 µM
- Kd (PHF20 PHD finger E662D): 3.6 µM
- Kd [6]: 3.6 µM
Molecule: ARTK(Me2)QTARKSTG (peptide, UniProt P68431 2-13, looked up) [H3K4me2 peptide (aa 1-12)]
